Laboratory results from ChEMBL document CHEMBL1123499, “Synthesis, saludiuretic, and antihypertensive activity of 6,7-disubstituted 1(2H)- and 3,4-dihydro-1(2H)-phthalazinones” (1986).

Legend:
Rattus norvegicus [1] = species: Rattus norvegicus; assay: Diuretic activity in rats at time intervals of 0-24 hours; assay type: functional, Urine
Method in brief: (§1)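 Male Sabra rats (170-200 g), starved 18 h, given 50 mg/kg by stomach tube in saline (25 mL/kg load), eight per compound, saline and furosemide controls run alongside. Held two per metabolic cage at 22 °C without food or water. Urine volume measured at 5 and 24 h collections.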

Rattus norvegicus [2] = species: Rattus norvegicus; assay: Diuretic activity in rats at time intervals of 0-5 hours; assay type: functional, Urine; method in brief: as §1
Rattus norvegicus [3] = species: Rattus norvegicus; assay: Diuretic activity in rats at time intervals of 5-24 hours; assay type: functional, Urine; method in brief: as §1
Rattus norvegicus [4] = species: Rattus norvegicus; assay: Saluretic activity in rats after 5-24 hours, as sodium ion concentration in urine; assay type: functional
Method in brief: (§2)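 Male Sabra rats (170-200 g), fasted 18 h, dosed orally 50 mg/kg in saline at 25 mL/kg, eight per compound, two per metabolic cage, no food or water. Urine collected 5 and 24 h after dosing and centrifuged. Chloride titrated with Hg(NO3)2/diphenylcarbazone after HNO3 acidification; Na+ and K+ by atomic absorption.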

Rattus norvegicus [5] = species: Rattus norvegicus; assay: Saluretic activity in rats after 0-24 hours, as chloride ion concentration in urine; assay type: functional; method in brief: as §2
Rattus norvegicus [6] = species: Rattus norvegicus; assay: Saluretic activity in rats after 0-24 hours, as potassium ion concentration in urine; assay type: functional; method in brief: as §2
Rattus norvegicus [7] = species: Rattus norvegicus; assay: Saluretic activity in rats after 0-24 hours, as sodium ion concentration in urine; assay type: functional; method in brief: as §2
Rattus norvegicus [8] = species: Rattus norvegicus; assay: Saluretic activity in rats after 0-5 hours, as chloride ion concentration in urine; assay type: functional; method in brief: as §2
Rattus norvegicus [9] = species: Rattus norvegicus; assay: Saluretic activity in rats after 0-5 hours, as sodium ion concentration in urine; assay type: functional; method in brief: as §2
Rattus norvegicus [10] = species: Rattus norvegicus; assay: Saluretic activity in rats after 5-24 hours, as chloride ion concentration in urine; assay type: functional; method in brief: as §2
Rattus norvegicus [11] = species: Rattus norvegicus; assay: Saluretic activity in rats after 5-24 hours, as potassium ion concentration in urine; assay type: functional; method in brief: as §2
Rattus norvegicus [12] = species: Rattus norvegicus; assay: Saluretic activity in rats after 0-5 hours, as potassium ion concentration in urine; assay type: functional; method in brief: as §2
Rattus norvegicus [13] = species: Rattus norvegicus; assay: Saluretic activity in rats after 0-24 hours, as ratio of Na+/K+ ion concentration in urine; assay type: functional; method in brief: as §2
Rattus norvegicus [14] = species: Rattus norvegicus; assay: Saluretic activity in rats after 0-5 hours, as ratio of Na+/K+ ion concentration in urine; assay type: functional; method in brief: as §2
Rattus norvegicus [15] = species: Rattus norvegicus; assay: Saluretic activity in rats after 5-24 hours, as ratio of Na+/K+ ion concentration in urine; assay type: functional; method in brief: as §2

SMILES	Diuretic activity (Rattus norvegicus [1]) [mL]	Diuretic activity (Rattus norvegicus [2]) [mL]	Diuretic activity (Rattus norvegicus [3]) [mL]	Saluretic activity (Rattus norvegicus [4]) [m equiv kg-1]	Saluretic activity (Rattus norvegicus [5]) [m equiv kg-1]	Saluretic activity (Rattus norvegicus [6]) [m equiv kg-1]	Saluretic activity (Rattus norvegicus [7]) [m equiv kg-1]	Saluretic activity (Rattus norvegicus [8]) [m equiv kg-1]	Saluretic activity (Rattus norvegicus [9]) [m equiv kg-1]	Saluretic activity (Rattus norvegicus [10]) [m equiv kg-1]	Saluretic activity (Rattus norvegicus [11]) [m equiv kg-1]	Saluretic activity (Rattus norvegicus [12]) [m equiv kg-1]	Ratio (Rattus norvegicus [13])	Ratio (Rattus norvegicus [14])	Ratio (Rattus norvegicus [15])
NS(=O)(=O)c1cc2cnnc(O)c2cc1Cl	8.8	5.6	3.2	4.3	9.12	5.7	10.44	4.1	6.14	5.02	3.19	2.51	1.83	2.44	1.35
NS(=O)(=O)c1cc2c(cc1Cl)CNN(Cc1ccccc1)C2=O	13.2	6.6	6.6	5.7	13.69	6.79	12.6	8.69	6.9	5	4.18	2.61	1.86	2.65	1.36
NS(=O)(=O)c1cc2c(=O)n(-c3cccc(C(F)(F)F)c3)ncc2cc1Cl	6.6	2.2	4.4	–	–	4.31	6.25	–	2.18	–	3.04	1.27	1.45	1.72	1.33
CN1NCc2cc(S(N)(=O)=O)c(Cl)cc2C1=O	6.1	2.7	3.4	4.94	8.05	4.35	7.35	2.76	2.41	5.29	3	1.35	1.69	1.78	1.64
NS(=O)(=O)c1cc2c(cc1Cl)C(=O)N(Cc1ccccc1)NC2	7.6	4	3.6	5.5	10.53	5.21	9.51	5.14	4.01	5.39	3.29	1.92	1.83	2.1	1.67
NS(=O)(=O)c1cc2c(=O)n(Cc3ccco3)ncc2cc1Cl	2.8	1.8	1	2.4	5.26	3.74	6.08	3.8	3.68	1.46	2.16	1.58	1.63	2.83	1.11
NS(=O)(=O)c1cc2c(O)nncc2cc1Sc1ccccc1	7.6	2.9	4.7	4.97	8.44	5.7	7.87	3.97	2.9	4.47	4.25	1.45	1.38	2	1.17
NS(=O)(=O)c1cc2c(cc1Cl)C(=O)N(c1cccc(C(F)(F)F)c1)NC2	6.1	1.6	4.5	5.6	8.73	4.53	6.86	2.07	1.26	6.66	3.84	0.69	1.51	1.82	1.46
Cn1ncc2cc(S(N)(=O)=O)c(Sc3ccccc3)cc2c1=O	5.9	2.1	3.8	6.55	8.31	4.62	8.6	2.33	2.05	5.98	3.42	1.2	1.86	1.7	1.92
NS(=O)(=O)c1cc2c(cc1Cl)CNN(c1cccc(C(F)(F)F)c1)C2=O	11.6	4.9	6.7	4.9	12.6	5.41	11.07	7.91	6.17	4.69	3.42	1.99	2.05	3.1	1.43
NS(=O)(=O)c1cc2c(cc1Cl)N=CNS2(=O)=O [CHLOROTHIAZIDE]	11.9	7.2	4.7	5.03	13.55	7.89	12.77	8.8	7.74	4.75	4.14	3.75	1.62	2.06	1.21
